Screening data: PubChem BioAssay, Johns Hopkins Ion Channel Center
Most compounds without a hit are left out; they make up all but 3.7% or so of the library.
KCNK9 block = human KCNK9 channel inhibition | Q9NPC2 | HEK293 KCNK9, FluxOR thallium flux fluorescence; hits give low values | B-score at 10 µM | hit rate 1.2% among 310,000;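 active = ratio B-score over 3 SD below the library mean, with starting fluorescence within 5 SD of its mean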;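 also: negative B-score means less thallium flux so channel inhibition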
Kir21 block = Kir2.1 (mouse) channel inhibition; P35561; HEK293-Kir2.1, FluxOR thallium flux fluorescence; hits give low values; B-score at 10 µM; hit rate 0.85% among 310,000;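 active = fluorescence ratio B-score at or below minus 3 SD of library scores, with starting-brightness B-score within 2 SD, cut at about -4.2 in these data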;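 also: channel flux triggered by added potassium and thallium sulfate stimulus; B-score of peak minus minimum fluorescence over baseline after thallium stimulus; more negative B-score means stronger Kir2.1 block with less thallium influx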
KCNQ1 inh = human KCNQ1 channel inhibition. CHO-K1 KCNQ1, FluxOR thallium flux fluorescence; hits give high values. B-score at 10 µM. hit rate 1.3% among 310,000;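 active = compounds whose thallium flux B-score, printed positive for inhibition, exceeds three library SD while starting fluorescence stays within three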;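 also: channel opened by potassium depolarization with thallium stimulus after 20 min compound exposure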
KCNQ1 act = potentiators or activators of human KCNQ1 potassium channel; CHO-K1 KCNQ1, thallium flux FluxOR fluorescence; hits give high values; B-score at 10 µM; hit rate 0.35% among 310,000; AID 2648;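 active = fluorescence ratio B-score, a plate-corrected score, at least three library SD, with initial intensity B-score within 5 SD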
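Doses: Single concentration per compound, DMSO matched to controls | Test system: KCNQ1-transfected CHO-K1 cells | Timing: 90 min dye loading and 20 min compound exposure, both at room temperature | Measured by: Kinetic FluxOR thallium fluorescence, 10-s 1-Hz baseline, 110-s post-stimulus read | Medium: Assay buffer with matched DMSO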
hERG rescue = hERG (human) protection from proarrhythmic block. hit rate 0.51% among 310,000. Q12809. CHO-hERG, FluxOR thallium flux, dofetilide IC70 present. activation (rescue from dofetilide block), less the hit threshold, % at 10 µM;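 active = activation above the mean of controls blocked by dofetilide plus 5 SD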;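 also: thallium influx through hERG after potassium depolarization seen as dye fluorescence rise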
KCNK3 block = human KCNK3 channel inhibition, primary screen; O14649; CHO-KCNK3 thallium flux, FluxOR fluorescence; hits give low values; B-score at 10 µM; hit rate 0.84% among 340,000; AID 602410;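 active = B-score under library mean minus 4 SD, starting fluorescence ratio at most library mean plus 5 SD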;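 also: more negative B-score means stronger inhibition of thallium flux through KCNK3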
Target sequence (O14649 whole entry, looked up): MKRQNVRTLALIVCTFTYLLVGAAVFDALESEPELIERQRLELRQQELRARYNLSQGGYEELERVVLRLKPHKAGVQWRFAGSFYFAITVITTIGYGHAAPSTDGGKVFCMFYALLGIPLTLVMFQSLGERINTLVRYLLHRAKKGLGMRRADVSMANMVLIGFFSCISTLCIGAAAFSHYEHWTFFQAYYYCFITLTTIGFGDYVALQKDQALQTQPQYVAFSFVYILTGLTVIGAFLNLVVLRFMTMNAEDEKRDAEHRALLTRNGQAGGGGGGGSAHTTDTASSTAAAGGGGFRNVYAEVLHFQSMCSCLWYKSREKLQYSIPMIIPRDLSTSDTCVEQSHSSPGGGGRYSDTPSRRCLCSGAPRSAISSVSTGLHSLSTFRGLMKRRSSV
KCNQ1 inh valid = confirmation of human KCNQ1 potassium channel inhibitors; shares compounds with KCNQ1 inh; KCNQ1 cell line, FluxOR thallium flux fluorescence; inhibition, % at 10 µM; hit rate 93% among 1,600; AID 588353;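 active = primary screen active, with duplicate mean exceeding buffer control mean plus 3 SD of buffer wells, cut at about 28% in these data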;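 also: 0% = buffer control ratio and 100% = XE991 inhibitor control ratio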
CHO Tl flux = counter-screen for KCNQ1 inhibitors: effect in parental CHO cells. shares compounds with KCNQ1 inh. parental CHO-K1, FluxOR thallium flux fluorescence ratio; hits give low values; zero means no signal rise above baseline. fluorescence ratio (Tl flux) at 10 µM. hit rate 21% among 1,600. AID 588366;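 active = mean of duplicate thallium-flux fluorescence ratios in parental host cells more than 5 SD below the buffer control mean, cut at about 0.38 in these data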;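 also: ratio is peak minus minimum fluorescence divided by baseline fluorescence; actives read low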
KCNQ1 ephys val = human KCNQ1 inhibition validated by electrophysiology | shares compounds with KCNQ1 inh | KCNQ1-CHO cells, automated patch clamp current | calls only at 10 µM | hit rate 20% among 490 | AID 624120;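 active = KCNQ1 current drop exceeding 3 SD of negative control wells, seen in both duplicate runs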;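 also: steady state current during a 2 s step from -80 to +40 mV; negative values mean current inhibition and positive values mean potentiation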
KCNQ2 inh = KCNQ1 inhibitor that also blocks rat KCNQ2 channel; shares compounds with KCNQ1 inh; KCNQ2 cells, FluxOR thallium flux fluorescence; inhibition, % at 10 µM; hit rate 71% among 1,600; AID 651746;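 active = mean percent inhibition of the KCNQ2 thallium signal more than 5 SD above the buffer-only control wells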;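 also: KCNQ2 expressed in CHO cells; 0% = buffer control wells and 100% = XE-991 inhibitor control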
KCNQ1-KCNE1 inh = human KCNQ1/KCNE1 inhibition in KCNQ1 specificity screen | shares compounds with KCNQ1 inh | KCNQ1/KCNE1 cells, FluxOR thallium flux fluorescence | inhibition, % at 10 µM | hit rate 77% among 1,600;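 active = mean percent inhibition of duplicate wells above the buffer-only control mean plus 3 SD of those controls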;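 also: 0% = buffer only wells and 100% = XE-991 inhibitor control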
* hit, by the source's call; i = inactive; / = no result shown; + = active, no number.

SMILES	KCNK9 block	Kir21 block	KCNQ1 inh	KCNQ1 act	hERG rescue	KCNK3 block	KCNQ1 inh valid	CHO Tl flux	KCNQ2 inh	KCNQ1-KCNE1 inh	others
CC(CCc1ccccc1)NC(=O)c1ccc(NC(=O)c2ccccc2)cc1 (stereo unspecified)	i	1.3	7*	i	-8	i	67*	0.52	i	66%*
O=C(O)c1ccc(COc2ccccc2Cl)cc1	i	-2.6	i	i	-9	i	/	/	/	/
Cc1ccc(S(=O)(=O)NCC(=O)OCC(=O)NC2CCCCC2)cc1	/	/	/	/	/	i	/	/	/	/
FC(F)(F)c1cc(-c2ccco2)nc(N2CCN(Cc3ccccc3)CC2)n1	i	0.76	8*	i	-10	i	82*	0.42	75%*	106%*
CCN(CC)C(=O)CSc1nc2c(sc(=S)n2-c2ccc(C)cc2C)c(=O)[nH]1	i	0.76	i	i	-8	i	/	/	/	/
Cn1c(=O)c(NCCc2ccccc2)c2c3c(cccc31)C(=O)c1ccccc1-2	i	-13	29*	i	-44	i	+	0.004*	i	i
COc1ccc(CCC(=O)OCC(=O)N(CC(C)C)c2c(N)n(Cc3ccccc3)c(=O)[nH]c2=O)cc1	i	1.4	i	i	-10	i	/	/	/	/
Cc1ccc(-n2cccn2)c(CN2CCC(CO)(CCc3ccccc3)CC2)c1	i	-2.1	i	i	-11	i	/	/	/	/
Cc1cccc(C)c1-n1nnnc1C1(Nc2ccccc2)CCCCC1	-7.7*	0.01	7*	i	-14	i	109*	0.36*	109%*	130%*
COc1ccc(Oc2nc(C)cc(C)c2S(C)(=O)=O)cc1	i	0.04	i	i	-10	i	/	/	/	/
CC(=O)Nc1ccc2nc(-c3cccn3C)[nH]c2c1	i	0.53	i	i	-4	i	/	/	/	/
CCC(CO)Oc1cc(NCc2ccccn2)c2ncn(C(C)C)c2c1 (stereo unspecified)	/	/	/	/	/	i	/	/	/	/
Cc1cc(C)nc(NC(=NCCc2c[nH]c3ccccc23)NC(=O)Nc2ccc(Cl)cc2)n1	i	-0.14	6*	i	-12	i	48*	0.48	88%*	90%*
Cc1nc(CNC(=O)CC2C(=O)NCCN2Cc2ccc(F)cc2)cs1 (stereo unspecified)	i	-0.02	i	i	-9	i	/	/	/	/
CCCn1ncc(CN2CCC(N3CCC(C(=O)N4CCOCC4)CC3)CC2)c1C	i	0.22	i	i	-13	i	/	/	/	/
COc1ccc(N(CC(=O)Nc2ccccc2OC)S(=O)(=O)c2ccccc2)cc1Cl	i	0.18	7*	i	-4	i	74*	0.39	92%*	102%*
O=C(O)c1ccc(NC2CC(=O)N(Cc3ccccc3)C2=O)cc1 (stereo unspecified)	i	0.96	i	i	0	i	/	/	/	/
CCCCCCCCCn1ccc(=N)cc1	i	-0.27	7*	i	-18	i	70*	0.49	71%*	i
Cc1ccc(S(=O)(=O)NCC(=O)NNC(=O)c2ccccc2Cl)cc1C	/	/	/	/	/	i	/	/	/	/
CC(C)(C)c1csc(NC(=O)Cc2ccc(S(=O)(=O)N3CCOCC3)s2)n1	i	-1.4	9*	i	-7	i	72*	0.47	i	96%*
CS(=O)(=O)N1CCN(c2ccccc2[N+](=O)[O-])CC1	i	1.6	i	i	-6	i	/	/	/	/
